Data from the EternaBench riboswitch data.

What was measured:
MS2 coat protein [1] = assay: apparent Kd, MS2 coat protein; higher = weaker binding; RNA-MaP array
In short: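 Apparent Kd values come from the median of binding-curve fits to single clusters. To obtain them, designed RNAs transcribed on an Illumina sequencing chip from sequenced DNA templates were incubated at room temperature with fluorescently labeled MS2 coat protein at 1.5 nM to 3 μM, with or without input ligand, for 0.8–1.5 h at the lowest and 10–20 min at the highest concentrations. Designs measured on fewer than 10 clusters were excluded.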

MS2 coat protein [2] = assay: apparent Kd, MS2 coat protein; higher = weaker binding; RNA-MaP array; FMN 200 µM where present
In short: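 Binding was read on Illumina sequencing-chip clusters where stalled E. coli RNA polymerase had transcribed each design. A titration of SNAP-549-labelled MS2 coat protein began at 0.7 or 1.5 nM and doubled to 3 µM, once without ligand and once with constant ligand, in 100 mM Tris-HCl pH 7.5, 80 mM KCl, 4 mM MgCl2, BSA, DTT, yeast tRNA and Tween-20. The apparent Kd is the median of filtered per-cluster binding-curve fits, based on green signal normalised to red-channel RNA signal and control-cluster median Fmax.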

[3] = designed as: OFF switch for flavin mononucleotide, no ligand
[4] = ligand present: flavin mononucleotide, designed as: OFF switch for flavin mononucleotide
[5] = designed as: ON switch for flavin mononucleotide, no ligand
[6] = ligand present: flavin mononucleotide, designed as: ON switch for flavin mononucleotide

## CUCGGAACAAUCGAUACCAGUUCUCAUGGAUUGCAGCAGUACAUGAGGAUCACCCAUGUAAACCCUUGGCAGCGAAGAACAAGAC
MS2 coat protein [1]; designed as: OFF switch for theophylline, no ligand
  apparent Kd: 32.7 nM
MS2 coat protein [1]; ligand present: theophylline, designed as: OFF switch for theophylline
  apparent Kd: 55.3 nM

## CCCUCUUUAUAGGAUAUGUAGACCAUGGGACAAACAGAAGGAUAGACAUGAGGAUCACCCAUGUGGGAAAACUU
MS2 coat protein [1]; [3]
  apparent Kd: 31.8 nM
MS2 coat protein [1]; [4]
  apparent Kd: 30.4 nM

## AUCGGCAGAAAAGAUACCAGAGUAAUACACAACAUGAGGAUCACCCAUGUACGGACAAUCCUCCCUUGGCAGCUUGUAACAGUAU
MS2 coat protein [1]; designed as: ON switch for theophylline, no ligand
  apparent Kd: 47.8 nM
MS2 coat protein [1]; ligand present: theophylline, designed as: ON switch for theophylline
  apparent Kd: 26.9 nM

## AAAAUACAUGAGGAUCACCCAUGUCGCAAAUGCAUAGGAUAUGAUGAUGCUAAACACGCAUCAGAAGGAUGUAGAA
MS2 coat protein [1]; [5]
  apparent Kd: 10.9 nM
MS2 coat protein [1]; [6]
  apparent Kd: 9.52 nM

## CUCGGAAACGGAGGAUAUAGCUGAAGAGGAUUACUAGAAGGCCGAGACAUGAGGAUCACCCAUGUUUUCUCAAGUCGCAGUUUA
MS2 coat protein [1]; [3]
  apparent Kd: 7.93 nM
MS2 coat protein [1]; [4]
  apparent Kd: 9.48 nM

## GUUUUCAACUUGUAGGAUAUUUCUCACGAGACAUGAGGAUCACCCAUGUAGUGAACCAGGGAUCGAAAGAAGGACAUCAUGACGGU
MS2 coat protein [1]; [5]
  apparent Kd: 75.2 nM
MS2 coat protein [1]; [6]
  apparent Kd: 49.9 nM

## AAUUGAAACAGAGGUAUAUACGGACAUUACCGAGGACCGGUACGGCCGCCACUCGACCUAAAACAUGAGGAUCACCCAUGUAGCA
MS2 coat protein [1]; designed as: OFF switch for tryptophan, no ligand
  apparent Kd: 13.1 nM
MS2 coat protein [1]; ligand present: tryptophan, designed as: OFF switch for tryptophan
  apparent Kd: 13.6 nM

## AUAAUGAGAGGAUAUACAUGAGGAUCACCCAUGUUAUUAUCACGUCGUGCUCCAUUACGUAGAAGGCUCAUUUA
MS2 coat protein [2]; [3]
  apparent Kd: 22 nM
MS2 coat protein [2]; [4]
  apparent Kd: 84.1 nM

## UCCCUUAGUGUAAGGAUAUCGUUCCAUUGACGGAGCGAGAAGGUACAUGAGGAUCACCCAUGUGUCAAUGCCGG
MS2 coat protein [2]; [3]
  apparent Kd: 20 nM
MS2 coat protein [2]; [4]
  apparent Kd: 54.4 nM

## AUUAAUUAAUUAAUACAUGAGGAUCACCCAUGUAAUAAGAUCAAGGAUAUCAGCUCGAAUAGAGCUGAGAAGGUGAUCACAUGU
MS2 coat protein [2]; [5]
  apparent Kd: 555 nM
MS2 coat protein [2]; [6]
  apparent Kd: 226 nM

## GUGGUCAGACAUGAGGAUCACCCAUGUGGAAUAAAUAAGGGACAGGAUAUUCAAUAUAGGAUAUAGAAGAAGGGUUGGUUGGUG
MS2 coat protein [2]; [5]
  apparent Kd: 96.1 nM
MS2 coat protein [2]; [6]
  apparent Kd: 125 nM

## CAUGAUCAUGUAGGAUAUAUACUGGAAUACAGUAUAGAAGGACAUGAGGAUCACCCAUGUUAUGUGCCUCCAAGUAAGAUCAUG
MS2 coat protein [2]; [3]
  apparent Kd: 18.5 nM
MS2 coat protein [2]; [4]
  apparent Kd: 24.7 nM

## UUUUAACAUGAGGAUCACCCAUGUGAGGAUAUCGAAAUUUAUAUUAAUAUUUAUAUUUCGAGAAGGCACAUUUU
MS2 coat protein [2]; [3]
  apparent Kd: 204 nM
MS2 coat protein [2]; [4]
  apparent Kd: 191 nM

## AUGGUCAUGUUAGGAUAUGACGCGCUGUACGCAUCAGAAGGAACAUGAGGAUCACCCAUGUAUAGAGUAAUGUCGCUUACUCUC
MS2 coat protein [2]; [3]
  apparent Kd: 47.9 nM
MS2 coat protein [2]; [4]
  apparent Kd: 187 nM

## GGCCCGCGCGUGAGGAUAUGCUGAUCCCAGGAUUAGCAGAAGGCACAUGAGGAUCACCCAUGUCCAACUUGUCU
MS2 coat protein [2]; [3]
  apparent Kd: 32.6 nM
MS2 coat protein [2]; [4]
  apparent Kd: 57 nM

## UCAAAUGCCGUAGGAUAUAAUGUGCGCCGUCCGUGAGAUGUAAAUUGACAUGAGGAUCACCCAUGUUAGAAGGGCGGCAUCAGC
MS2 coat protein [2]; [3]
  apparent Kd: 5.88 nM
MS2 coat protein [2]; [4]
  apparent Kd: 5.92 nM

## GGUACUCAAAGAGUACUUGGUCGAACAUGAGGAUCACCCAUGUAGGAUAUGCGAAGCAAGAAGUAGCAGAAGGACAUGUGCAGC
MS2 coat protein [2]; [3]
  apparent Kd: 14.8 nM
MS2 coat protein [2]; [4]
  apparent Kd: 43.7 nM

## GGGUACAUCGGAGGAUAUCGUGUAAAUACAUGAGGAUCACCCAUGUCGAUGGAGACAUCGGAGAUUGAGAAGGCCGAUGUACCG
MS2 coat protein [2]; [5]
  apparent Kd: 123 nM
MS2 coat protein [2]; [6]
  apparent Kd: 8.12 nM

## ACAUGAGGAUCACCCAUGUUCACAUAGGAUAUUGAUUAUAUUGGUUUAAGAAUAGUAAUUGACCUCAAGAAGGAUGCCUGAUCU
MS2 coat protein [2]; [5]
  apparent Kd: 15.3 nM
MS2 coat protein [2]; [6]
  apparent Kd: 12.2 nM

## GUUUCUAUAAGUUAUAAUUAACAGUCAGAAGGUGAUACUACGACAUGAGGAUCACCCAUGUAAUUCAAGGAUAUGAACUUAAUC
MS2 coat protein [2]; [5]
  apparent Kd: 1120 nM
MS2 coat protein [2]; [6]
  apparent Kd: 539 nM

## UAUUAAUGCAAGGAUAUGCUAUUAAUUUUUUUUGCAGAAGGUGCAACAUGAGGAUCACCCAUGUUUGAGGGUAU
MS2 coat protein [2]; [3]
  apparent Kd: 66.8 nM
MS2 coat protein [2]; [4]
  apparent Kd: 67.8 nM

## GCGCAUUUAAGAUUUAUAUAAUUUUCAGAAGGUGAAUAGUCGACAUGAGGAUCACCCAUGUAAUUCAAGGAUAUGAUUUAGCGC
MS2 coat protein [2]; [5]
  apparent Kd: 59.6 nM
MS2 coat protein [2]; [6]
  apparent Kd: 10.1 nM

## AGUCGGAGCAGAGGAUAUAUACAUGAGGAUCACCCAUGUGACUGACUACGCUGGAAACAGCAUGUAUAGAAGGCUGCUCCGACA
MS2 coat protein [2]; [3]
  apparent Kd: 448 nM
MS2 coat protein [2]; [4]
  apparent Kd: 882 nM

## UAGGAGUACGUAGGAUAUGUAGGAUAUUCCUACAUGAGGAUCACCCAUGUAUGCAUGGAAGAAGGACAGAAGGACGUGCUCCUU
MS2 coat protein [2]; [5]
  apparent Kd: 200 nM
MS2 coat protein [2]; [6]
  apparent Kd: 13.2 nM

## AGUCUGAGAGGAUAUACAUGAAAAAAAAAAGUUAGAUCCCUACAUGAGGAUCACCCAUGUAGAAGGCUCUGACA
MS2 coat protein [2]; [3]
  apparent Kd: 19.2 nM
MS2 coat protein [2]; [4]
  apparent Kd: 16.7 nM

## GGAAGAGUAGGAUAUACAUGAGGAUCACCCAUGUCCUGGAGAAGCAAUUCGAUAUCCUGUAGAAGGACUAAUCU
MS2 coat protein [2]; [3]
  apparent Kd: 40 nM
MS2 coat protein [2]; [4]
  apparent Kd: 36.1 nM
